From ChEMBL document CHEMBL4813947, “New dual ATP-competitive inhibitors of bacterial DNA gyrase and topoisomerase IV active against ESKAPE pathogens” (Eur J Med Chem, 2021) come the findings set out here.

Converted amounts (≈) assume the structure as drawn.

A word on the MIC: it is the smallest concentration in the dilution series that meets the test's criterion for growth inhibition. A word on the IC50: it is the concentration at which inhibition is half-maximal.

Assay [1] concerns Staphylococcus aureus. Description: Antibacterial activity against methicillin-resistant Staphylococcus aureus ATCC 43300 assessed as inhibition of bacterial growth by CLSI protocol based broth microdilution assay. It counts as functional. An outline of the steps: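 Minimum inhibitory concentration by standard serial broth microdilution following CLSI guidelines. Medium was MHBII broth (22 g/L powder: beef extract, casein acid hydrolysate, starch), with MHBII agar (14 g agar per L broth). Where noted, assayed without and with efflux pump substrate phenylalanine-arginine β-naphthylamide (PAβN).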
For orientation: In broth dilution the organism is exposed to a series of concentrations in liquid medium.

Assay [2] addresses DNA gyrase (Escherichia coli, UniProt P0AES4+P0AES6). The experiment in a line: Inhibition of Escherichia coli DNA gyrase assessed as reduction in supercoiling of relaxed pNO1 DNA measured after 30 mins by fluorescence assay.
Another assay deals with Escherichia coli. The experiment in a line: Antibacterial activity against Escherichia coli ATCC 25922 assessed as inhibition of bacterial growth by CLSI protocol based broth microdilution assay. It counts as functional.
Assay [3] in a line: Inhibition of Staphylococcus aureus topoisomerase assessed as reduction in relaxation of supercoiled pNO1 DNA measured after 30 mins by fluorescence assay. An outline of the steps:
(§1)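 Enzyme run per an earlier-reported procedure; IC50 fitted from seven inhibitor concentrations, mean of three independent measurements.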

Assay [4] deals with Staphylococcus aureus. Description: Antibacterial activity against Staphylococcus aureus ATCC 29213 assessed as inhibition of bacterial growth by CLSI protocol based broth microdilution assay. It counts as functional.
The nature of assay [5]: Inhibition of Escherichia coli topoisomerase assessed as reduction in relaxation of supercoiled pNO1 DNA measured after 30 mins by fluorescence assay. Put shortly:
as §1

The subject of another assay is Pseudomonas aeruginosa. Description: Antibacterial activity against Pseudomonas aeruginosa ATCC 27853 assessed as inhibition of bacterial growth by CLSI protocol based broth microdilution assay. The class given is functional.
A further assay has as its system Enterococcus faecalis. Description: Antibacterial activity against Enterococcus faecalis ATCC 29212 assessed as inhibition of bacterial growth by CLSI protocol based broth microdilution assay. The class given is functional.
Another assay has as its system Klebsiella pneumoniae. The experiment in a line: Antibacterial activity against Klebsiella pneumoniae ATCC 10031 assessed as inhibition of bacterial growth by CLSI protocol based broth microdilution assay. It counts as functional.
The target of assay [6] is DNA gyrase (Staphylococcus aureus, UniProt P0A0K8+P20831). Description: Inhibition of Staphylococcus aureus DNA gyrase assessed reduction in supercoiling of relaxed pNO1 DNA measured after 30 mins by fluorescence assay.
Chain of DNA gyrase (Staphylococcus aureus, UniProt P0A0K8+P20831) (P0A0K8 whole entry): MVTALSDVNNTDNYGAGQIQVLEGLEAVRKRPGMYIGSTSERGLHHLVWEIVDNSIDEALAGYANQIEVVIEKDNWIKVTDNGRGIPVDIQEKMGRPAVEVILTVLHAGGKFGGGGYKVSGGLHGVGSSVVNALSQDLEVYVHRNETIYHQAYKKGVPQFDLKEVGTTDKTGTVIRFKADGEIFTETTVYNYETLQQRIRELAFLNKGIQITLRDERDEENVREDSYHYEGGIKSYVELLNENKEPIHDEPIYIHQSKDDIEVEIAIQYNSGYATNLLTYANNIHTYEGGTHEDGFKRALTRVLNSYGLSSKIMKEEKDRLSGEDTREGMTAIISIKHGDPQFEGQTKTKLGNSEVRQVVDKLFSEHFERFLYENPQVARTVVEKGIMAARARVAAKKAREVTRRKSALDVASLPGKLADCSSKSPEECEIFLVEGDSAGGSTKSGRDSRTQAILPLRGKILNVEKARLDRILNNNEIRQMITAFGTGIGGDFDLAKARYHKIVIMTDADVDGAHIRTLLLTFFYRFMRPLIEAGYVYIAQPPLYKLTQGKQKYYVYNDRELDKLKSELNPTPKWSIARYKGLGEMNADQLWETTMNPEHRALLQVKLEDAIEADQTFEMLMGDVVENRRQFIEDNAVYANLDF
Chain of DNA gyrase (Staphylococcus aureus, UniProt P0A0K8+P20831) (P20831 whole entry): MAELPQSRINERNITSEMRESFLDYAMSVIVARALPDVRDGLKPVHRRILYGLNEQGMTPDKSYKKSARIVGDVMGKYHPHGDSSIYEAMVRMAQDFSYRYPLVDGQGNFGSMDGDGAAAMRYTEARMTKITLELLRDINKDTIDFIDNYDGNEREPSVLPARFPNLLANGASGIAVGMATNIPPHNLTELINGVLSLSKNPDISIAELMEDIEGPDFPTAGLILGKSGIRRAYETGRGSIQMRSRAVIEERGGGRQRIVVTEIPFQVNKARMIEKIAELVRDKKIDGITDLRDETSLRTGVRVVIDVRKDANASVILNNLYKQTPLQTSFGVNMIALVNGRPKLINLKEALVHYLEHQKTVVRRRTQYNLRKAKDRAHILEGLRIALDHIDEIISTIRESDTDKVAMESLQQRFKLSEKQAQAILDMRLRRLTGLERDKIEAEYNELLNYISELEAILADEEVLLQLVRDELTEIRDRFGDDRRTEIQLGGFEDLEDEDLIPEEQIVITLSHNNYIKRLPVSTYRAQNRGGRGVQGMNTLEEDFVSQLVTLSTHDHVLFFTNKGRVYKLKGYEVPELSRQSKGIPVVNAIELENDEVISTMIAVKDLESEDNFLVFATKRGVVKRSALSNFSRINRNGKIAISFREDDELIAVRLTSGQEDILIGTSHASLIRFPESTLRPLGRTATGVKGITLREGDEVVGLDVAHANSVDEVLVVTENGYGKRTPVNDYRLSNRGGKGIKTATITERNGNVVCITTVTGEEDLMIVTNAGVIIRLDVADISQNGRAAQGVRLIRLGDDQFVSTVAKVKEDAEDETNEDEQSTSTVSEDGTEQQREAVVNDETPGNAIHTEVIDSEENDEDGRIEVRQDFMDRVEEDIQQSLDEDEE
The next assay relates to Acinetobacter baumannii. The experiment in a line: Antibacterial activity against Acinetobacter baumannii ATCC 17978 assessed as inhibition of bacterial growth by CLSI protocol based broth microdilution assay. The class given is functional.

In the case of `Cc1[nH]c(C(=O)Nc2nc3ccc(C(=O)NCCC(=O)O)cc3s2)c(Cl)c1Cl`, the MIC in the assay with Staphylococcus aureus [1] was 8 µg/mL (≈ 18.1 µM); with Escherichia coli, > 64 µg/mL; with Staphylococcus aureus [4], 32 µg/mL (≈ 72.5 µM); in the assay on Pseudomonas aeruginosa, > 64 µg/mL; with Enterococcus faecalis it was 2 µg/mL (≈ 4.53 µM); in the assay on Klebsiella pneumoniae it was 8 µg/mL (≈ 18.1 µM). Also, in the assay with Acinetobacter baumannii, the MIC was > 64 µg/mL. Moreover, the IC50 on DNA gyrase [2] is < 10 nM; in [3], 40 nM; in [5], 210 nM; on DNA gyrase [6], 71 nM.
In the case of `Cc1[nH]c(C(=O)Nc2nc3c(OCc4ccccc4)cc(C(=O)NCC#N)cc3s2)c(Cl)c1Cl`, the MIC is 4 µg/mL (≈ 7.78 µM) in the assay on Staphylococcus aureus [1]; > 64 µg/mL in the assay with Escherichia coli; 4 µg/mL (≈ 7.78 µM) in the assay with Staphylococcus aureus [4]; > 64 µg/mL in the assay with Pseudomonas aeruginosa; 16 µg/mL (≈ 31.1 µM) in the assay on Enterococcus faecalis; > 64 µg/mL in the assay on Klebsiella pneumoniae. In the assay on Acinetobacter baumannii, the MIC is > 64 µg/mL. Further, the IC50 is < 10 nM at DNA gyrase [2], > 1000 nM in assay [3], > 1000 nM in assay [5] and 180 nM at DNA gyrase [6].
For the molecule `CCN(C(=O)c1[nH]c(C)c(Cl)c1Cl)c1nc2ccc(C(=O)O)cc2s1`, the MIC is 8 µg/mL (≈ 20.1 µM) in the assay with Staphylococcus aureus [1]; 32 µg/mL (≈ 80.3 µM) in the assay with Escherichia coli; 0.125 µg/mL (≈ 0.314 µM) in the assay with Staphylococcus aureus [4]; > 64 µg/mL with Pseudomonas aeruginosa; 0.125 µg/mL (≈ 0.314 µM) in the assay with Enterococcus faecalis; 16 µg/mL (≈ 40.2 µM) in the assay on Klebsiella pneumoniae. Moreover, in the assay on Acinetobacter baumannii, the minimal inhibitory concentration (MIC) was 16 µg/mL (≈ 40.2 µM). Besides, the IC50 is < 10 nM at DNA gyrase [2], 230 nM in assay [3], > 1000 nM in assay [5] and 32 nM against DNA gyrase [6].
As for `Cc1[nH]c(C(=O)Nc2nc3cc(O)c(C(=O)O)cc3s2)c(Cl)c1Cl`, the MIC is 4 µg/mL (≈ 10.4 µM) in the assay with Staphylococcus aureus [1]; > 64 µg/mL in the assay with Escherichia coli; 16 µg/mL (≈ 41.4 µM) in the assay on Staphylococcus aureus [4]; > 64 µg/mL with Pseudomonas aeruginosa; 1 µg/mL (≈ 2.59 µM) with Enterococcus faecalis; 8 µg/mL (≈ 20.7 µM) in the assay with Klebsiella pneumoniae. For the same molecule, the MIC with Acinetobacter baumannii is > 64 µg/mL. Further, the IC50 at DNA gyrase [2] is < 10 nM; in assay [3], 46 nM; in assay [5] it was 95 nM; on DNA gyrase [6] it was 61 nM.
Take `Cc1[nH]c(C(=O)Nc2nc3ccc(-c4nnn[nH]4)cc3s2)c(Cl)c1Cl`: the MIC was 16 µg/mL (≈ 40.6 µM) in the assay with Staphylococcus aureus [1]; > 64 µg/mL in the assay on Escherichia coli; 16 µg/mL (≈ 40.6 µM) with Staphylococcus aureus [4]; > 64 µg/mL with Pseudomonas aeruginosa; 1 µg/mL (≈ 2.54 µM) with Enterococcus faecalis; 16 µg/mL (≈ 40.6 µM) in the assay on Klebsiella pneumoniae. In addition, in the assay on Acinetobacter baumannii, the MIC is > 64 µg/mL. The IC50 at DNA gyrase [2] was < 10 nM; in assay [3], 270 nM; in [5], 660 nM; against DNA gyrase [6], 25 nM.
Turning to `Cc1[nH]c(C(=O)Nc2nc3c(O)cc(C(=O)O)cc3s2)c(Cl)c1Cl`, the minimal inhibitory concentration (MIC) is 4 µg/mL (≈ 10.4 µM) with Staphylococcus aureus [1]; > 64 µg/mL in the assay with Escherichia coli; 16 µg/mL (≈ 41.4 µM) with Staphylococcus aureus [4]; > 64 µg/mL in the assay on Pseudomonas aeruginosa; 2 µg/mL (≈ 5.18 µM) in the assay on Enterococcus faecalis; 4 µg/mL (≈ 10.4 µM) in the assay on Klebsiella pneumoniae. In addition, in the assay on Acinetobacter baumannii, the MIC was > 64 µg/mL. In addition, the IC50 at DNA gyrase [2] was < 10 nM; in [3], 120 nM; in [5], 130 nM; against DNA gyrase [6] it was 22 nM.
Consider `Cc1[nH]c(C(=O)Nc2nc3c(OCc4cccs4)cc(C(=O)O)cc3s2)c(Cl)c1Cl`, for which the minimum inhibitory concentration (MIC) in the assay on Staphylococcus aureus [1] came to 0.5 µg/mL (≈ 1.04 µM); with Escherichia coli, 8 µg/mL (≈ 16.6 µM); in the assay with Staphylococcus aureus [4], 0.0625 µg/mL (≈ 0.13 µM); with Pseudomonas aeruginosa, 4 µg/mL (≈ 8.29 µM); in the assay with Enterococcus faecalis, 0.0163 µg/mL (≈ 0.0338 µM); in the assay on Klebsiella pneumoniae it was 4 µg/mL (≈ 8.29 µM). For the same molecule, the MIC with Acinetobacter baumannii stood at 1 µg/mL (≈ 2.07 µM). Besides, the IC50 was < 10 nM on DNA gyrase [2], 88 nM in assay [3], 300 nM in [5] and < 10 nM against DNA gyrase [6].
In the case of `COc1cc(C(=O)O)cc2sc(NC(=O)c3[nH]c(C)c(Cl)c3Cl)nc12`, the minimum inhibitory concentration (MIC) in the assay on Staphylococcus aureus [1] came out at 0.5 µg/mL (≈ 1.25 µM); with Escherichia coli, 64 µg/mL (≈ 160 µM); in the assay on Staphylococcus aureus [4], 2 µg/mL (≈ 5 µM); in the assay on Pseudomonas aeruginosa it was 64 µg/mL (≈ 160 µM); in the assay on Enterococcus faecalis, 0.25 µg/mL (≈ 0.625 µM); in the assay with Klebsiella pneumoniae, 2 µg/mL (≈ 5 µM). Also, in the assay with Acinetobacter baumannii, the MIC came out at 16 µg/mL (≈ 40 µM). Further, the IC50 at DNA gyrase [2] is < 10 nM; in assay [3], 390 nM; in [5] it was 160 nM; on DNA gyrase [6], 44 nM.
